Assay results from different studies.
Each line is one published result; the experiments were not run side by side.
Target: Serine/threonine-protein kinase PknB (pknB, Mycobacterium tuberculosis, UniProt P9WI81)

| Structure (SMILES) | observed | method | concentration | remaining binding [%] |
| --- | --- | --- | --- | --- |
| N[C@@H]1CCN(c2nccc(-c3cnn4ncccc34)n2)C1 | binding | – | 1 µM | 100 |
| Nc1ncc2c(n1)-c1c([nH]c3ccc(C#CC4CC4)cc13)CCCC2 | binding | competition with immobilised ligand | 1 µM | 90 |
| O=C(NCCCC1CCCCC1)c1ccc(CNC(=O)c2cnn(-c3ccccc3)c2C(F)(F)F)cc1 | cell-free assay | competition with immobilised ligand | 0.1 µM | 100 |
| O=C(NCC1CCOCC1)c1n[nH]cc1NC(=O)c1c(F)cccc1F | binding | competition with immobilised ligand | 1 µM | 99 |
| Cc1c(NC(=O)c2cc(C(N)=O)nc3cc(F)ccc23)c(C(F)(F)F)nn1Cc1ccc(C#N)cc1 | cell-free assay | competition with immobilised ligand | 1 µM | 78 |
| CN(CCCC(F)(F)F)c1nccc(-c2cnn3ncccc23)n1 | binding | – | 1 µM | 89 |
| CNC(=O)[C@@H]1CC[C@@H](n2c(-c3ccc4cnccc4c3)nc3ccc(C(=O)NCc4cccc(C(N)=O)c4)cc32)C1 | binding | competition with immobilised ligand | 1 µM | 96 |
| Cc1nn(C)cc1-c1nc2c(N3CCN(Cc4ccc(Cl)cc4)CC3)c(Cl)cnc2[nH]1 | binding | competition with immobilised ligand | 1 µM | 56 |
| FC(F)(F)Oc1cccc(-c2cnc3ccc(-c4ccncc4)nn23)c1 | cell-free assay | competition with immobilised ligand | 5 µM | 31 |
| F[C@@H]1CCN(c2nccc(-c3cnn4ncccc34)n2)C1 | binding | – | 1 µM | 100 |
| CN(C)CC#Cc1ccc(OCCCc2sc(N3CCc4cccc(C(=O)Nc5nc6ccccc6s5)c4C3)nc2C(=O)O)c(F)c1 | cell-free assay | competition with immobilised ligand | 1 µM | 100 |
| c1cnn2ncc(-c3ccnc(N4CCC45COC5)n3)c2c1 | binding | – | 1 µM | 79 |
| c1cncc(-c2cccc(Nc3nccc(NC4CCCCC4)n3)c2)c1 | binding | competition with immobilised ligand | 10 µM | 89 |
| CC1=C(C#N)C(c2ccc3c(c2)c(NC(=O)c2ccccc2C)nn3C)C(C#N)=C(C)N1 | cell-free assay | competition with immobilised ligand | 1 µM | 97 |
| C[C@@H]1CCN(c2nccc(-c3cnn4ncccc34)n2)C1 | binding | – | 1 µM | 100 |
